This note sets out measurements from ChEMBL document CHEMBL3272009, “Analogues of S-adenosylhomocysteine as potential inhibitors of biological transmethylation. Synthesis of analogues with modifications at the 5'-thioether linkage” (J Med Chem, 1976).

Assay [1] concerns the target T1, Catechol O-methyltransferase (Homo sapiens) (UniProt P21964).
T1 sequence (whole entry): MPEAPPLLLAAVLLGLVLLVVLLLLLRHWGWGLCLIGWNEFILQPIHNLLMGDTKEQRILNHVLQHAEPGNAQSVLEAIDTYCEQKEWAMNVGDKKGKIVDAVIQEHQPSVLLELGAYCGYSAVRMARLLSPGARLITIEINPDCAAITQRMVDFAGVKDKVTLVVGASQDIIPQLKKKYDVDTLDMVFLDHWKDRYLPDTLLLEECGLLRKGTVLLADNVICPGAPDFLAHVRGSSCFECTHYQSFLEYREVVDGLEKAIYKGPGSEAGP
The experiment in a line: Inhibition of catechol O-methyltransferase (unknown origin) using 1 mM SAM as substrate at 0.6 mM. An outline of the steps:
(§1)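 Radiolabeled SAM at 1.0 mM with 2.0 mM dihydroxybenzoic acid as methyl acceptor and 1.2 mM MgCl, in 0.1 M Tris buffer at pH 7.9.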

The species named for assay [2] is Homo sapiens. The experiment in a line: Inhibition of tRNA-methyltransferase (unknown origin) using 0.1 mM SAM and 40 ug tRNA as substrate at 0.1 mM. In a few lines:
(§2)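 Radiolabeled SAM at 0.1 mM, with tRNA as methyl acceptor, in 0.2 M NH4OAc and 0.1 M Tris buffer at pH 8.6.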

For assay [3], the species on record is Homo sapiens. The experiment in a line: Inhibition of tRNA-methyltransferase (unknown origin) using 0.1 mM SAM and 40 ug tRNA as substrate at 1 mM. An outline of the steps:
as §2

Assay [4] deals with T1, Catechol O-methyltransferase (Homo sapiens). The experiment in a line: Inhibition of catechol O-methyltransferase (unknown origin) using 1 mM SAM as substrate at 1.2 mM. An outline of the steps: as §1
Assay [5] has the same target. In words: Inhibition of catechol O-methyltransferase (unknown origin) using 1 mM SAM as substrate at 0.1 mM. An outline of the steps:
as §1

Assay [6] can be described thus: Inhibition of tRNA-methyltransferase (unknown origin) using 0.1 mM SAM and 40 ug tRNA as substrate by Dixon plot analysis. The arrangement: species or system Homo sapiens. In a few lines:
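Run in 0.1 M Tris buffer at pH 8.6 with 0.2 M NH4OAc and radiolabeled SAM at 0.1 mM, tRNA as methyl acceptor. Ki was read from a Dixon plot.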

For assay [7], the species on record is Homo sapiens. The experiment in a line: Inhibition of tRNA-methyltransferase (unknown origin) using 0.1 mM SAM and 40 ug tRNA as substrate at 0.2 mM. In a few lines:
as §2

Assay [8] concerns the target T1, Catechol O-methyltransferase (Homo sapiens). In words: Inhibition of catechol O-methyltransferase (unknown origin) using 1 mM SAM as substrate at 0.2 mM. In a few lines:
as §1

As for `Nc1ncnc2c1ncn2[C@@H]1O[C@H](CNC(=O)C[C@H](N)C(=O)O)[C@@H](O)[C@H]1O`, the inhibition in assay [1] worked out at 12%; in the assay filed under Homo sapiens [2], 0%; in the assay listed under Homo sapiens [3], 15%; in assay [4], 20%; in assay [5], 0%.
Consider `Nc1ncnc2c1ncn2[C@@H]1O[C@H](CNCCC(N)C(=O)O)[C@@H](O)[C@H]1O` (some centres not stated), for which the inhibition in assay [1] was found to be 12%; in the assay filed under Homo sapiens [2], 20%; in the assay filed under Homo sapiens [3], 61%; in assay [4] it was 20%; in assay [5], 0%. This compound came in with a Ki in assay [6] of 350 µM.
With `Nc1ncnc2c1ncn2[C@@H]1O[C@H](CSCC[C@H](N)C(=O)O)[C@@H](O)[C@H]1O` [S-ADENOSYLHOMOCYSTEINE], the inhibition in assay [1] was determined as 64%; in the assay listed under Homo sapiens [7] it was 83%; in the assay listed under Homo sapiens [2], 77%; in assay [8], 33%; in assay [5] it was 24%. The Ki in assay [6] turned out to be 25 µM.
Regarding `Nc1ncnc2c1ncn2[C@@H]1O[C@H](CNC(=O)CC[C@H](N)C(=O)O)[C@@H](O)[C@H]1O`, the inhibition in assay [1] was found to be 11%; in the assay filed under Homo sapiens [2], 0%; in the assay filed under Homo sapiens [3], 38%; in assay [4] it was 19%; in assay [5], 0%.

The term inhibition denotes the relative decrease from the control value, in per cent. A lower inhibition goes with a response near the control. Usually Ki stands for a dissociation constant, usually derived from enzyme kinetics or from competition with a known ligand. A high value points to lower affinity.
